Assays:
[1] = test system: Rattus norvegicus; assay: Antiparkinsonian activity in 6-hydroxydopamine lesioned Wistar rat assessed as area under curve measured as number of rotation per 10 mins at 16.53 mg/kg, ip; format: functional; settings: route intraperitoneal
Summary of the method: (§1)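 Male Wistar rats were given desipramine (25 mg/kg ip) and then a unilateral 6-OHDA injection (8 µg free base) into the left medial forebrain bundle. Lesions were confirmed ≥2 weeks later by apomorphine (0.5 mg/kg sc), accepting rats with >6 turns/min. Rats (n=4–8) received benserazide 10 mg/kg and 30 min basal recording, then drug at 63.4 µmol/kg ip or po in saline. Contraversive rotations were counted per 10 min over 240 min. AUC was calculated and expressed as % of the L-dopa effect.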

[2] = test system: Rattus norvegicus; assay: Antiparkinsonian activity in 6-hydroxydopamine lesioned Wistar rat assessed as number of rotation per 10 mins at 16.53 mg/kg, po; format: functional
Summary of the method: (§2)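 Rotometer assay in unilaterally 6-OHDA-lesioned male Wistar rats (apomorphine-confirmed, >6 turns/min). Benserazide 10 mg/kg was given, followed by compound at 63.4 µmol/kg ip or po in saline (n=4–8 per treatment). Rotations were recorded per 10 min for 240 min. Peak (maximum) rotations per 10 min were taken and expressed relative to L-dopa.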

[3] = test system: Rattus norvegicus; assay: Antiparkinsonian activity in 6-hydroxydopamine lesioned Wistar rat assessed as duration of rotation per 10 mins at 16.53 mg/kg, ip; format: functional; settings: route intraperitoneal
Summary of the method: (§3)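 The 6-OHDA-lesioned male Wistar rats were apomorphine-screened (>6 turns/min) and given benserazide 10 mg/kg, then a saline-vehicle dose of 63.4 µmol/kg ip or po (n=4–8). Rotations were counted per 10 min for 4 h. Duration of activity was the time turning >10 turns per 10 min, expressed as % of the L-dopa effect.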

[4] = test system: Rattus norvegicus; assay: Antiparkinsonian activity in 6-hydroxydopamine lesioned Wistar rat assessed as number of rotation per 10 mins at 16.53 mg/kg, ip; format: functional; settings: route intraperitoneal; summary of the method: as §2
[5] = test system: Rattus norvegicus; assay: Antiparkinsonian activity in 6-hydroxydopamine lesioned Wistar rat assessed as duration of rotation per 10 mins at 16.53 mg/kg, po; format: functional; summary of the method: as §3
[6] = test system: Rattus norvegicus; assay: Antiparkinsonian activity in 6-hydroxydopamine lesioned Wistar rat assessed as area under curve measured as number of rotation per 10 mins at 16.53 mg/kg, po; format: functional; summary of the method: as §1
[7] = test system: Rattus norvegicus; assay: Antiparkinsonian activity in 6-hydroxydopamine lesioned Wistar rat assessed as duration of rotation per 10 mins at 14.74 mg/kg, po; format: functional; summary of the method: as §3
[8] = test system: Rattus norvegicus; assay: AUC (0 to 4 hrs) in Wistar rat at 14.8 mg/kg, po assessed as L-dopa level; format: ADME, organism-based, Plasma; set-up: time < 4 hr, dose 14.8 mg/kg, route oral; settings: in vivo
Summary of the method: (§4)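 Naïve male Wistar rats (250–500 g), fasted overnight, dosed with compound in 0.9% saline together with benserazide (10 mg/kg), at a dose molar-equivalent to 12.5 mg/kg L-dopa. Heparinised tail-vein blood was sampled at intervals and the plasma stored at −80 °C. L-dopa was extracted with 20% TFA/10 mM metabisulphite plus warfarin internal standard and quantified by LC-MS/MS (positive ESI) against plasma standard curves.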

[9] = test system: Rattus norvegicus; assay: Apparent half life in Wistar rat at 14.8 mg/kg, po assessed as L-dopa level; format: ADME, organism-based; set-up: dose 14.8 mg/kg, route oral; settings: in vivo
Summary of the method: (§5)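 Naïve male Wistar rats (250–500 g), fasted overnight, dosed orally in 0.9% saline with benserazide (10 mg/kg) at dose equivalent to 12.5 mg/kg L-dopa. Heparinised tail-vein blood at various times; plasma extracted with 20% TFA in 10 mM metabisulphite with warfarin internal standard; L-dopa quantified by LC-MS/MS (positive ESI) against plasma standard curve 0.39–50 µM.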

[10] = test system: Rattus norvegicus; assay: Antiparkinsonian activity in 6-hydroxydopamine lesioned Wistar rat assessed as area under curve measured as number of rotation per 10 mins at 14.74 mg/kg, po; format: functional; summary of the method: as §1
[11] = test system: Rattus norvegicus; assay: Antiparkinsonian activity in 6-hydroxydopamine lesioned Wistar rat assessed as number of rotation per 10 mins at 14.74 mg/kg, po; format: functional; summary of the method: as §2
[12] = test system: Rattus norvegicus; assay: Cmax in Wistar rat at 14.8 mg/kg, po assessed as L-dopa level; format: ADME, organism-based; set-up: dose 14.8 mg/kg, route oral; settings: in vivo; summary of the method: as §5
[13] = test system: Rattus norvegicus; assay: Antiparkinsonian activity in 6-hydroxydopamine lesioned Wistar rat assessed as number of rotation per 10 mins at 14.74 mg/kg, ip; format: functional; settings: route intraperitoneal; summary of the method: as §2
[14] = test system: Rattus norvegicus; assay: Antiparkinsonian activity in 6-hydroxydopamine lesioned Wistar rat assessed as duration of rotation per 10 mins at 14.74 mg/kg, ip; format: functional; settings: route intraperitoneal; summary of the method: as §3
[15] = test system: Rattus norvegicus; assay: Antiparkinsonian activity in 6-hydroxydopamine lesioned Wistar rat assessed as area under curve measured as number of rotation per 10 mins at 14.74 mg/kg, ip; format: functional; settings: route intraperitoneal; summary of the method: as §1
[16] = test system: Rattus norvegicus; assay: Antiparkinsonian activity in 6-hydroxydopamine lesioned Wistar rat assessed as area under curve measured as number of rotation per 10 mins at 15.64 mg/kg, ip; format: functional; settings: route intraperitoneal; summary of the method: as §1
[17] = test system: Rattus norvegicus; assay: Antiparkinsonian activity in 6-hydroxydopamine lesioned Wistar rat assessed as number of rotation per 10 mins at 15.64 mg/kg, ip; format: functional; settings: route intraperitoneal; summary of the method: as §2
[18] = test system: Rattus norvegicus; assay: Antiparkinsonian activity in 6-hydroxydopamine lesioned Wistar rat assessed as duration of rotation per 10 mins at 15.64 mg/kg, ip; format: functional; settings: route intraperitoneal; summary of the method: as §3
[19] = test system: Rattus norvegicus; assay: Antiparkinsonian activity in 6-hydroxydopamine lesioned Wistar rat assessed as area under curve measured as number of rotation per 10 mins at 15.64 mg/kg, po; format: functional; summary of the method: as §1
[20] = test system: Rattus norvegicus; assay: Antiparkinsonian activity in 6-hydroxydopamine lesioned Wistar rat assessed as duration of rotation per 10 mins at 15.64 mg/kg, po; format: functional; summary of the method: as §3
[21] = test system: Rattus norvegicus; assay: Antiparkinsonian activity in 6-hydroxydopamine lesioned Wistar rat assessed as number of rotation per 10 mins at 15.64 mg/kg, po; format: functional; summary of the method: as §2
[22] = test system: Rattus norvegicus; assay: Apparent half life in Wistar rat at 42.5 mg/kg, po assessed as L-dopa level; format: ADME, organism-based; set-up: dose 42.5 mg/kg, route oral; settings: in vivo; summary of the method: as §5
[23] = test system: Rattus norvegicus; assay: AUC (0 to 4 hrs) in Wistar rat at 42.5 mg/kg, po assessed as L-dopa level; format: ADME, organism-based, Plasma; set-up: time < 4 hr, dose 42.5 mg/kg, route oral; settings: in vivo; summary of the method: as §4
[24] = test system: Rattus norvegicus; assay: Cmax in Wistar rat at 42.5 mg/kg, po assessed as L-dopa level; format: ADME, organism-based; set-up: dose 42.5 mg/kg, route oral; settings: in vivo; summary of the method: as §5
[25] = test system: Rattus norvegicus; assay: Antiparkinsonian activity in 6-hydroxydopamine lesioned Wistar rat assessed as duration of rotation per 10 mins at 21.35 mg/kg, ip; format: functional; settings: route intraperitoneal; summary of the method: as §3
[26] = test system: Rattus norvegicus; assay: Antiparkinsonian activity in 6-hydroxydopamine lesioned Wistar rat assessed as number of rotation per 10 mins at 21.35 mg/kg, ip; format: functional; settings: route intraperitoneal
[27] = test system: Rattus norvegicus; assay: Antiparkinsonian activity in 6-hydroxydopamine lesioned Wistar rat assessed as number of rotation per 10 mins at 21.35 mg/kg, po; format: functional
[28] = test system: Rattus norvegicus; assay: Antiparkinsonian activity in 6-hydroxydopamine lesioned Wistar rat assessed as area under curve measured as number of rotation per 10 mins at 21.35 mg/kg, ip; format: functional; settings: route intraperitoneal; summary of the method: as §1
[29] = test system: Rattus norvegicus; assay: Antiparkinsonian activity in 6-hydroxydopamine lesioned Wistar rat assessed as area under curve measured as number of rotation per 10 mins at 21.35 mg/kg, po; format: functional; summary of the method: as §1
[30] = test system: Rattus norvegicus; assay: Antiparkinsonian activity in 6-hydroxydopamine lesioned Wistar rat assessed as duration of rotation per 10 mins at 21.35 mg/kg, po; format: functional; summary of the method: as §3
[31] = test system: Rattus norvegicus; assay: Antiparkinsonian activity in 6-hydroxydopamine lesioned Wistar rat assessed as number of rotation per 10 mins at 20.1 mg/kg, ip; format: functional; settings: route intraperitoneal; summary of the method: as §2
[32] = test system: Rattus norvegicus; assay: Apparent half life in Wistar rat at 20.1 mg/kg, po assessed as L-dopa level; format: ADME, organism-based; set-up: dose 20.1 mg/kg, route oral; settings: in vivo; summary of the method: as §5
[33] = test system: Rattus norvegicus; assay: Antiparkinsonian activity in 6-hydroxydopamine lesioned Wistar rat assessed as area under curve measured as number of rotation per 10 mins at 20.1 mg/kg, po; format: functional; summary of the method: as §1
[34] = test system: Rattus norvegicus; assay: Antiparkinsonian activity in 6-hydroxydopamine lesioned Wistar rat assessed as area under curve measured as number of rotation per 10 mins at 20.1 mg/kg, ip; format: functional; settings: route intraperitoneal; summary of the method: as §1
[35] = test system: Rattus norvegicus; assay: Antiparkinsonian activity in 6-hydroxydopamine lesioned Wistar rat assessed as duration of rotation per 10 mins at 20.1 mg/kg, po; format: functional; summary of the method: as §3
[36] = test system: Rattus norvegicus; assay: AUC (0 to 4 hrs) in Wistar rat at 20.1 mg/kg, po assessed as L-dopa level; format: ADME, organism-based, Plasma; set-up: time < 4 hr, dose 20.1 mg/kg, route oral; settings: in vivo; summary of the method: as §4
[37] = test system: Rattus norvegicus; assay: Antiparkinsonian activity in 6-hydroxydopamine lesioned Wistar rat assessed as number of rotation per 10 mins at 20.1 mg/kg, po; format: functional; summary of the method: as §2
[38] = test system: Rattus norvegicus; assay: Cmax in Wistar rat at 20.1 mg/kg, po assessed as L-dopa level; format: ADME, organism-based; set-up: dose 20.1 mg/kg, route oral; settings: in vivo; summary of the method: as §5
[39] = test system: Rattus norvegicus; assay: Antiparkinsonian activity in 6-hydroxydopamine lesioned Wistar rat assessed as duration of rotation per 10 mins at 20.1 mg/kg, ip; format: functional; settings: route intraperitoneal; summary of the method: as §3

Work on `CCNC(=O)[C@@H](N)Cc1ccc(O)c(O)c1.Cl` yielded an Activity [1] of 117, an Activity [2] of 39 and a Time [3] of 18 min. The Activity [4] was 40, the Time [5] was 39 min and the Activity [6] was 324.
Molecule `Cl.NC(=O)[C@@H](N)Cc1ccc(O)c(O)c1` has a Time [7] of 103 min, an AUC [8] of 256 µg·min/mL and a t1/2 [9] of 52 min. The Activity [10] was 612, the Activity [11] was 105 and the Cmax [12] was 2203 ng/mL. The Activity [13] was 144, the Time [14] was 155 min and the Activity [15] was 1186.
In the case of `CNC(=O)[C@@H](N)Cc1ccc(O)c(O)c1.Cl`, the Activity [16] is reported as 16, the Activity [17] is reported as 2 and the Time [18] is reported as 0 min. It also gave an Activity [19] of 29, a Time [20] of 10 min and an Activity [21] of 5.
`CC(C)(C)C(=O)Oc1ccc(C[C@H](N)C(N)=O)cc1OC(=O)C(C)(C)C.Cl` gave a t1/2 [22] of 51 min, an AUC [23] of 44 µg·min/mL and a Cmax [24] of 415 ng/mL.
In the case of `Cl.N[C@@H](Cc1ccc(O)c(O)c1)C(=O)NCCc1ccccc1`, the Time [25] is reported as 124 min, the Activity [26] is reported as 124 and the Activity [27] is reported as 17. It also gave an Activity [28] of 825, an Activity [29] of 94 and a Time [30] of 30 min.
`CC(=O)Oc1ccc(C[C@H](N)C(N)=O)cc1OC(C)=O.Cl` showed an Activity [31] of 69, a t1/2 [32] of 97 min and an Activity [33] of 1085. It also gave an Activity [34] of 838, a Time [35] of 147 min and an AUC [36] of 245 µg·min/mL. The Activity [37] was 107, the Cmax [38] was 1746 ng/mL and the Time [39] was 140 min.

Source: ChEMBL document CHEMBL1240480, “Design, synthesis and biological evaluation of L-dopa amide derivatives as potential prodrugs for the treatment of Parkinson's disease” (Eur J Med Chem, 2010)
